Assay results of several laboratories.
Organism: Escherichia coli
Effect on: microbial growth

| Compound | method | cells | strain | time | MIC |
| --- | --- | --- | --- | --- | --- |
| CC(O)CSc1nnc(-c2ccccc2)n1-c1ccccc1 (stereo not drawn) | – | – | – | – | 11000 µg/mL |
| CN(C)c1cc(NC(=O)CNC(C)(C)C)c(O)c2c1C[C@H]1C[C@H]3[C@H](N(C)C)C(O)=C(C(N)=O)C(=O)[C@@]3(O)C(O)=C1C2=O | broth dilution | – | – | – | ≤ 0.06 µg/mL |
| Cc1[nH]c(C(=O)Nc2ccc(C(=O)NCc3n[nH]c(=O)o3)cc2N2CCN(C(=O)OC(C)(C)C)CC2)c(Cl)c1Cl | broth dilution | – | ATCC25922 | – | > 32 µg/mL |
| O=C(N[C@H](CO)[C@H](O)c1ccc([N+](=O)[O-])cc1)C(Cl)Cl | – | – | – | 24 h | 2.5 to 5 µM |
| Cc1[nH]c(C(=O)Nc2ccc(C(=O)NCC(=O)O)cc2N2CC[C@@H](NC(=O)OC(C)(C)C)C2)c(Cl)c1Cl | broth dilution | – | ATCC25922 | – | > 32 µg/mL |
| C[C@@H](O)[C@H]1C(=O)N2C(C(=O)O)=C(SCCNC=N)C[C@H]12 | broth dilution | – | – | – | ≤ 0.06 µg/mL |
| Cc1nn(-c2ccccc2)c2c1C(c1ccco1)N(C(=O)c1ccncc1)N2 (stereo not drawn) | – | – | MTCC739 | 24 h | 64 µg/mL |
| CC1(C)S[C@@H]2[C@H](NC(=O)[C@H](N)c3ccccc3)C(=O)N2[C@H]1C(=O)O | broth dilution | – | ATCC25922 | – | 4 µg/mL |
| Cc1nn(-c2ccccc2)c2c1C(c1cncs1)N(C(=O)c1ccncc1)N2 (stereo not drawn) | – | – | MTCC739 | 24 h | 64 µg/mL |
| CO/N=C(\C(=O)N[C@@H]1C(=O)N2C(C(=O)[O-])=C(C[N+]3(C)CCCC3)CS[C@H]12)c1csc(N)n1 | broth dilution | – | – | – | ≤ 0.06 µg/mL |
| Cc1ccccc1NC(=O)C=Cc1ccc(O)c(O)c1 | broth dilution | – | ATCC25922 | – | 4 µg/mL |
| Cc1nn(-c2ccccc2)c2c1C(c1c[nH]c3ccccc13)N(C(=O)c1ccncc1)N2 (stereo not drawn) | – | – | MTCC739 | 24 h | > 100 µg/mL |
| C[C@@H](O)[C@H]1C(=O)N2C(C(=O)O)=C(S[C@@H]3CN[C@H](C(=O)N(C)C)C3)[C@H](C)[C@H]12 | broth dilution | – | ATCC25922 | 20 h | < 0.5 µg/mL |
| CC1CCC(C(C)C)C(OC(=O)C=Cc2ccc(O)c(O)c2)C1 (stereo not drawn) | broth dilution | – | ATCC25922 | – | 2 µg/mL |
| CC(C)(C)OC(=O)N1CCN(c2cc(C(=O)NCC(=O)O)ccc2NC(=O)c2cc(Br)c(Br)[nH]2)CC1 | broth dilution | – | ATCC25922 | – | > 32 µg/mL |
| Cc1nn(-c2ccccc2)c2c1C(c1ccc(O)cc1)N(C(=O)c1ccncc1)N2 (stereo not drawn) | – | – | MTCC739 | 24 h | 16 µg/mL |
| CO/N=C(\C(=O)N[C@@H]1C(=O)N2C(C(=O)O)=C(CSc3nc(=O)c(O)nn3C)CS[C@H]12)c1csc(N)n1 | broth dilution | – | – | – | ≤ 0.5 µg/mL |
| CC(O)CSc1nnc(COc2ccc(Cl)cc2Br)n1-c1ccccc1 (stereo not drawn) | – | – | – | – | 20500 µg/mL |
| O=C(C=Cc1ccc(O)c(O)c1)OCCc1ccccc1 | broth dilution | – | ATCC25922 | – | 32 µg/mL |
| Cc1[nH]c(C(=O)Nc2ccc(C(=O)NCc3n[nH]c(=O)o3)cc2N2CCNCC2)c(Cl)c1Cl.Cl | broth dilution | – | ATCC25922 | – | > 32 µg/mL |
| COc1cc(Cc2cnc(N)nc2N)cc(OC)c1OC | broth dilution | – | ATCC25922 | – | 8 µg/mL |
| Cc1[nH]c(C(=O)Nc2ccc(C(=O)NCC(=O)O)cc2N2CCN(C(=O)OC(C)(C)C)CC2)c(Cl)c1Cl | broth dilution | – | ATCC25922 | – | > 32 µg/mL |
| CN[C@@H]1[C@@H](O[C@H]2O[C@H](CO)[C@@H](N)[C@H](O)[C@H]2O)OC2C[C@@H](N)[C@@H](O[C@H]3[C@H](O)[C@@H](O)[C@H](N)C[C@@H]3N)OC2[C@@H]1O (stereo partly drawn) | – | – | – | 24 h | 2.5 to 5 µM |
| CC(C)(C)OC(=O)N[C@@H]1CCN(c2cc(C(=O)NCC(=O)O)ccc2NC(=O)c2cc(Br)c(Br)[nH]2)C1 | broth dilution | – | ATCC25922 | – | > 32 µg/mL |
| C[C@@H](O)[C@H]1C(=O)N2C(C(=O)O)=C(S[C@@H]3CN[C@H](C(=O)Nc4cccc(C(=O)O)c4)C3)[C@H](C)[C@H]12 | broth dilution | – | – | – | ≤ 0.125 µg/mL |
| Cc1[nH]c(C(=O)Nc2ccc(C(=O)NCC(=O)O)cc2N2CC[C@H](N)C2)c(Cl)c1Cl.Cl | broth dilution | – | ATCC25922 | – | > 32 µg/mL |
| O=C(O)c1cn(C2CC2)c2cc(N3CCNCC3)c(F)cc2c1=O | – | K12 | MG1655 | – | 2 µM |
| O=C(C=Cc1ccc(O)c(O)c1)Oc1ccccc1 | broth dilution | – | ATCC25922 | – | 8 µg/mL |
| Cl.N[C@H]1CCN(c2cc(C(=O)NCC(=O)O)ccc2NC(=O)c2cc(Br)c(Br)[nH]2)C1 | broth dilution | – | ATCC25922 | – | > 32 µg/mL |
| Cc1ccc(-c2nnc(SCC(C)O)n2-c2ccccc2)cc1 (stereo not drawn) | – | – | – | – | 12500 µg/mL |
